Test results taken from paper PMC7486978 (Molecular pharmaceutics, 2019).
Bridge positions count the residues as written; N and C are the ends. Peptide text beside a SMILES is read from it. * marks the point of attachment. NOTA(2S-Bn(4-NHCS)) = O=C(O)CN1CCN(CC(=O)O)C[C@H](Cc2ccc(NC(=S)*)cc2)N(CC(=O)O)CC1

Assays:
in vivo = type: in vivo, BALB/c nude mice; conditions: female, BALB/c nude, mouse, in vivo, total radioactivity
MCF-7 xenograft mice = experiment: in vivo; type: in vivo, BALB/c nude mice; conditions: for tumor uptake (biodistribution): no blocking, mean ± SD
MX-1 xenograft mice = experiment: Post-imaging biodistribution; type: in vivo, BALB/c nude mice; conditions: 1 h p.i., mean ± SD, n = 4
Method in brief: (§1)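 Female BALB/c nude mice were injected s.c. in the right shoulder with 1.0 × 10⁷ cells (MDA-MB-231/MDA-MB-468 grown in L-15 without CO₂; MX-1 in high-glucose DMEM, 10% FBS, 5% CO₂). They were used at tumor size 0.8–1.0 cm and given ⁶⁸Ga-labelled test compound (6.5–9 MBq, 125 μL) by tail vein. PET/CT under 2.0% isoflurane ran at 30 min. Mice were euthanized at 1 h; tissues weighed, γ-counted, decay-corrected %ID/g, mean ± SD.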

MCF-7 cells = experiment: In vitro cell uptake and blocking study; type: cell-based, human; conditions: 100 times excess (100 pmol) nonradioactive RGD, NGR, RGD+NGR or NGR-RGD 15 min in advance; 2 h at 37 °C
[1] = system: MDA-MB-468 tumor xenograft; experiment: Small-animal PET/CT imaging, ROI tumor uptake; type: in vivo, BALB/c nude mice; conditions: MDA-MB-468 xenograft, 30 min p.i., 6.5–9 MBq; n = 4
[2] = system: MDA-MB-231 tumor xenograft; experiment: Small-animal PET/CT imaging, ROI tumor uptake; type: in vivo, BALB/c nude mice; conditions: MDA-MB-231 xenograft, 30 min p.i., 6.5–9 MBq; n = 4
MCF-7 tumor xenograft = experiment: Small-animal PET/CT imaging, ROI tumor uptake; type: in vivo, BALB/c nude mice; conditions: MCF-7 xenograft, 30 min p.i., n = 4
[3] = system: MDA-MB-231 xenograft mice; experiment: Post-imaging biodistribution; type: in vivo, BALB/c nude mice; conditions: 1 h p.i., mean ± SD, n = 4
Method in brief: as §1

[4] = In vitro stability in PBS; type: physicochemical; conditions: PBS pH 7.4, 37 °C, 2 h, 14.8 MBq; analytical radio-HPLC
Method in brief: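 ⁶⁸Ga-labelled test compound was prepared by heating precursor with [⁶⁸Ga]GaCl₃ in sodium acetate buffer (final pH about 4.0) at 90 °C for 5 min and used unpurified. Tracer (14.8 MBq) was held in PBS pH 7.4 at 37 °C for 2 h.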

[5] = system: MDA-MB-468 xenograft mice; experiment: Post-imaging biodistribution; type: in vivo, BALB/c nude mice; conditions: 1 h p.i., mean ± SD, n = 4
Method in brief: as §1

MX-1 tumor xenograft = experiment: Small-animal PET/CT imaging, ROI tumor uptake; type: in vivo, BALB/c nude mice; conditions: MX-1 xenograft, 30 min p.i., 6.5–9 MBq; n = 4
[6] = MCF-7 xenograft mice, 1 h p.i., n = 4

Row | Molecule | tissue uptake at 1 h (in vivo) | tumor uptake (biodistribution) (MCF-7 xenograft mice; [6]) | tumor uptake (biodistribution), blocked with NGR-RGD (MCF-7 xenograft mice; MCF-7 xenograft mice, 1 h p.i., coinjection of excess unlabeled NGR-RGD, n = 4) | tumor uptake (biodistribution), blocked with NGR (MCF-7 xenograft mice; MCF-7 xenograft mice, 1 h p.i., coinjection of excess unlabeled NGR, n = 4) | tumor uptake (biodistribution), blocked with RGD+NGR (MCF-7 xenograft mice; MCF-7 xenograft mice, 1 h p.i., coinjection of excess unlabeled RGD+NGR, n = 4) | tumor uptake (biodistribution), blocked with RGD (MCF-7 xenograft mice; MCF-7 xenograft mice, 1 h p.i., coinjection of excess unlabeled RGD, n = 4) | accumulation in the kidneys (biodistribution) (MCF-7 xenograft mice; mouse, in vivo, 1 h) | tumor uptake (biodistribution) (MX-1 xenograft mice) | uptake by MCF-7 cells when pretreated with excess of blocking agents (MCF-7 cells) | tumor uptake (PET ROI) [1] | tumor uptake (PET ROI) [2] | tumor uptake (PET ROI), blocked by NGR (MCF-7 tumor xenograft; coinjected unlabeled NGR 20 mg/kg) | tumor uptake (PET ROI), blocked by NGR-RGD (MCF-7 tumor xenograft; coinjected unlabeled NGR-RGD 20 mg/kg) | tumor uptake (PET ROI), blocked by RGD (MCF-7 tumor xenograft; coinjected unlabeled RGD 20 mg/kg) | tumor uptake (PET ROI), blocked by RGD+NGR (MCF-7 tumor xenograft; coinjected unlabeled RGD+NGR 20 mg/kg) | tumor uptake (PET ROI) (MCF-7 tumor xenograft; comparison of tumor types (Figure 5B)) | tumor uptake (biodistribution) [3] | proportion of the intact tracer [4] | tumor uptake (biodistribution) [5] | tumor uptake (PET ROI) (MX-1 tumor xenograft)
1 | N=C(N)NCCC[C@@H]1NC(=O)CNC(=O)[C@H](CC(N)=O)NC(=O)[C@H](CCCCNC(=S)Nc2ccc(C[C@H]3CN(CC(=O)O)CCN(CC(=O)O)CCN3CC(=O)O)cc2)NC(=O)CC[C@@H](C(N)=O)NC1=O [^68Ga-NGR, metal not drawn, reference compound] (K(NOTA(2S-Bn(4-NHCS)))NGRE-NH2; lactam N-5; C-terminus assumed) | 0.87 ± 0.04 %ID/g | 0.14 ± 0.04 %ID/g |  |  |  |  |  |  |  |  |  |  |  |  |  |  |  |  |  | 
2 | c(RGDyK)-PEG4-NOTA-click-PEG4-c(CNGRC) (bicyclic or more) [^68Ga-NGR-RGD] |  | 1.02 ± 0.16 %ID/g | 0.16 ± 0.04 %ID/g | 0.67 ± 0.02 %ID/g | 0.20 ± 0.07 %ID/g | 0.17 ± 0.04 %ID/g | 2.52 ± 0.30 %ID/g | 0.20 ± 0.03 %ID/g | decreased significantly | 0.76 ± 0.10 %ID/g | 1.04 ± 0.06 %ID/g | 0.80 ± 0.03 %ID/g | 0.28 ± 0.06 %ID/g | 0.37 ± 0.05 % ID/g | 0.31 ± 0.03 %ID/g | 1.03 ± 0.08 %ID/g | 0.53 ± 0.05 %ID/g | exceeded 95% | 0.28 ± 0.04 %ID/g | 0.41 ± 0.08 %ID/g
